Assay results pooled from the literature.
Target: Kappa-type opioid receptor (OPRK1, Homo sapiens, UniProt P41145)
Effect on: ligand displacement
Tested at: 10 µM

| Structure (SMILES) | method | notes | inhibition |
| --- | --- | --- | --- |
| C[C@H](C(=O)N[C@H]1COc2ccccc2[C@@H]1S(C)(=O)=O)c1ccc(F)cc1 | – | – | 1% |
| C[C@@H]1N=C(c2ccccc2F)c2cc(Br)ccc2-n2cnc(C(=O)O)c21 | radioligand | – | 62.8% |
| C[C@@H]1C[C@H]2O[C@@H]2/C=C\C=C\C(=O)Cc2c(Cl)c(O)cc(O)c2C(=O)O1 | radioligand | cell membranes | -56% |
| c1ccc(C(NCCNC(c2ccccc2)c2ccccc2)c2ccccc2)cc1 | – | – | 88% |
| c1ccc(C2CCN(c3cnc4c(N5CCOCC5)nccn34)CC2)cc1 | – | – | 6.44% |
| CC(C)N1CCC[C@H]1CNC(=O)c1cn(C2CCCC2)c(=O)c2c1c1ccccc1n2C | radioligand | – | 5% |
| COCc1c(-c2cc3cc(C)cc(OC)c3s2)c2c(N)ncnn2c1CN1CCNC(=O)C1 | radioligand | – | 17% |
| COc1ccc(C(=O)NCc2cc(C(C)C)no2)cc1OC1CCN(C)CC1 | radioligand | – | 22% |
| CCc1ccccc1C(=O)Nc1n[nH]c2c(C)c(F)c(C3C(C#N)=C(C)N(C)C(C)=C3C#N)cc12 | – | – | 16.1% |
| Clc1ccc2c(C3CCN(CCc4c[nH]c5ccccc45)CC3)c[nH]c2c1 | radioligand | – | 79% |
